According to article PMC5696082 (Analytical biochemistry, 2017):

Assays:
hCE1 [1] = biological target: T1, hCE1 (Homo sapiens, UniProt P23141); assay: Potency of esterase inhibitors, hCE1; assay type: biochemical
T1 sequence (P23141 18-567): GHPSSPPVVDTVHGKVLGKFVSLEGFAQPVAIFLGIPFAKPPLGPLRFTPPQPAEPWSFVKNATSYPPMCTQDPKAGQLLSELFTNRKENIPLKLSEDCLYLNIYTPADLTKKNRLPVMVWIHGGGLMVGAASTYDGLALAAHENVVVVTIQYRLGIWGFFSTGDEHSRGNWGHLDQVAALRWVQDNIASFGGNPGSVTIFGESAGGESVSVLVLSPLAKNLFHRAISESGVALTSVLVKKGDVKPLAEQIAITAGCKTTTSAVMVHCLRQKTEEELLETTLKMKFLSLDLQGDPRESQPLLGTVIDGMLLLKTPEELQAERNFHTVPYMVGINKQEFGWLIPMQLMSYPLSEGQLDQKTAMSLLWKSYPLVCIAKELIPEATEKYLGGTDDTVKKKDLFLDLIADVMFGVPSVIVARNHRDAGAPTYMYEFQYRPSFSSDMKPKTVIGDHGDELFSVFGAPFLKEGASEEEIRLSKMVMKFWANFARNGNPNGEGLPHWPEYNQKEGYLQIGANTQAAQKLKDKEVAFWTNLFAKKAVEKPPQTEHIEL

hCE3 [2] = biological target: T2, hCE3 (Homo sapiens, UniProt Q6UWW8); assay: Potency of esterase inhibitors, hCE3; assay type: biochemical
T2 sequence (Q6UWW8 27-571): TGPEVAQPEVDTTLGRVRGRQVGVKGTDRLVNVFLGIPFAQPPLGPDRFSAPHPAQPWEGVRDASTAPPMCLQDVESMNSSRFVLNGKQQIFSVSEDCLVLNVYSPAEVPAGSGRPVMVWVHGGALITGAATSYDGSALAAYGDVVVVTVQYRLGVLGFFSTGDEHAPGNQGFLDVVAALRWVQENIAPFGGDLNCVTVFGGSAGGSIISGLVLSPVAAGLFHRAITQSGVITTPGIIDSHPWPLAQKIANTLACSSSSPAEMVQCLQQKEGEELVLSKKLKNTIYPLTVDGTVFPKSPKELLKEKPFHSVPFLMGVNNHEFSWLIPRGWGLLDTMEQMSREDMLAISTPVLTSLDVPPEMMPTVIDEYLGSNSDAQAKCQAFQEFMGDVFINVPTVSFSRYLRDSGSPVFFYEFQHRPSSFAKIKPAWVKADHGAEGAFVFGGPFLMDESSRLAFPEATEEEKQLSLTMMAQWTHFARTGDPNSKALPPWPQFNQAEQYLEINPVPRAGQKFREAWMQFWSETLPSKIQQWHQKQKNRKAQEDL

AADAC = biological target: T3, AADAC (Homo sapiens, UniProt P22760); assay: Potency of esterase inhibitors, AADAC; assay type: biochemical
T3 sequence (P22760 1-399): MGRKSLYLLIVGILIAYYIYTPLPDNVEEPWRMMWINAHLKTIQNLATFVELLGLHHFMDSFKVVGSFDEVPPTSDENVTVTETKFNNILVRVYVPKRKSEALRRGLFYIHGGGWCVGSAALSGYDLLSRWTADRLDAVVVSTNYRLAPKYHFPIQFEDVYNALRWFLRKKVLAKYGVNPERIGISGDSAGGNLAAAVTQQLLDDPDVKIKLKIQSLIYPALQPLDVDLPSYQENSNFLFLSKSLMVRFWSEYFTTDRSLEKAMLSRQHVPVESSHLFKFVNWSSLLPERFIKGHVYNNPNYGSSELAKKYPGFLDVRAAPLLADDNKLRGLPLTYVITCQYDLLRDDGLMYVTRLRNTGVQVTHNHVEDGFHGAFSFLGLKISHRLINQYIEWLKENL

FAAH [3] = biological target: T4, FAAH (Homo sapiens, UniProt O00519); assay: Potency of esterase inhibitors, FAAH; assay type: biochemical
T4 sequence (O00519 1-579): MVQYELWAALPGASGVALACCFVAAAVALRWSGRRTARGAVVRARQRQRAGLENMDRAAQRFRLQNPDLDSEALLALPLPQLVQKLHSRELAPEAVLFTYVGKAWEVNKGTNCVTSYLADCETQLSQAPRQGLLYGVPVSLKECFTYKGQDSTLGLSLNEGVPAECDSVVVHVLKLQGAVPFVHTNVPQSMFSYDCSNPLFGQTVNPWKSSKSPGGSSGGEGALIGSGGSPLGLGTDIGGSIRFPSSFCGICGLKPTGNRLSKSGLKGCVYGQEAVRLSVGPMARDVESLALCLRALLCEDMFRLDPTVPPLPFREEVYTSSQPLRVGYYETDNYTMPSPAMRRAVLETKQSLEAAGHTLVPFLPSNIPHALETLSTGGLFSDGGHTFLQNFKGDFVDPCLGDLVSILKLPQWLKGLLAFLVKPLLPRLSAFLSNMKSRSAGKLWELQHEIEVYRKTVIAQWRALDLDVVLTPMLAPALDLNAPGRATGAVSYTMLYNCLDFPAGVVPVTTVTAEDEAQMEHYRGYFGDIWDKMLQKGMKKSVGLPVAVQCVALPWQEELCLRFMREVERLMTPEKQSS

PON1 = PON1 (Homo sapiens, UniProt P27169); assay: Potency of esterase inhibitors, PON1; assay type: biochemical
PON1, sequence (P27169 whole entry, species assumed): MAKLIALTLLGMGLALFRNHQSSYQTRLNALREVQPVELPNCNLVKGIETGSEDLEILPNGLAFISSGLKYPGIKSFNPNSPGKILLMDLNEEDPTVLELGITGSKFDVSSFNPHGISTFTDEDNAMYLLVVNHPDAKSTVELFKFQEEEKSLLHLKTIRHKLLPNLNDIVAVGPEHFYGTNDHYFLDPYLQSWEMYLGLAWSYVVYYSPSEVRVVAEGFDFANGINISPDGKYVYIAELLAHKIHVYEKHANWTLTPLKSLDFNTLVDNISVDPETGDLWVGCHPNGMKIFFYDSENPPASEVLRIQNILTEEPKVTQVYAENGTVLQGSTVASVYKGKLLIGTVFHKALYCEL
Outline: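 PON1 used as crude lysate of baculovirus-infected insect cells in PBS. Added to 2-fold serial inhibitor dilutions (top concentration at most 100 µM) and preincubated 5 min. Cyanohydrin ester substrate then added to 50 µM final, DMSO ≤2%, in 100 mM phosphate pH 8, 0.1 mg/mL BSA, 37°C. Fluorescence (ex 330/em 465 nm) read kinetically for 10 min. IC50 from linear regression of log[inhibitor] against % remaining activity; triplicates, single experiment.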

hCE1 [4] = biological target: T1, hCE1; assay: Specific activity of hCE1 towards substrates; assay type: biochemical
Outline: (§1)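 Enzymes expressed in baculovirus-infected High Five cells: hCE1 CHAPS-solubilised from the 100,000 g pellet, then DEAE-purified; hCE2/hCE3 crude soluble fraction; FAAH crude insoluble fraction. Substrate added to 50 µM final in 100 mM sodium phosphate pH 8.0, 0.1 mg/mL BSA, 1% DMSO. Fluorescence read every 30 s for ≥10 min at 37°C. Rates corrected for estimated purity: hCE1 25%, hCE2 4%, hCE3 3.5% (3% in footnotes), FAAH 6.9%. Triplicates.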

hCE2 [5] = biological target: T5, hCE2 (Homo sapiens, UniProt O00748); assay: Specific activity of hCE2 towards substrates; assay type: biochemical
T5 sequence (O00748 27-559): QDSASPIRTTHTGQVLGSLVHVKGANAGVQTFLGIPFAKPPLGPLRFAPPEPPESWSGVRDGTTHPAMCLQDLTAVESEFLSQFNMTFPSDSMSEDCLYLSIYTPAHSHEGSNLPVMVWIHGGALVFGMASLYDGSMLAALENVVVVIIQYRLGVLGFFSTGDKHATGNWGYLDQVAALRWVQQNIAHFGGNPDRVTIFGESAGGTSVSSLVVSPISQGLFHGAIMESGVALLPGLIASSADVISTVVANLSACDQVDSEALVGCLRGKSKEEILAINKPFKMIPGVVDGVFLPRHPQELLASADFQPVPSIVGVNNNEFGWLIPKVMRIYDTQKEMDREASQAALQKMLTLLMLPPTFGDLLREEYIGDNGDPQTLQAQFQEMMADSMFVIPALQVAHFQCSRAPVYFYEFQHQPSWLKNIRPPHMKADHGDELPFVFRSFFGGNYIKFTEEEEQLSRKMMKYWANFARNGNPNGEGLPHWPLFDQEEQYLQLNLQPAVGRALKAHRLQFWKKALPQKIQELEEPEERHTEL
Outline: as §1

hCE3 [6] = biological target: T2, hCE3; assay: Specific activity of hCE3 towards substrates; assay type: biochemical
Outline: as §1

FAAH [7] = biological target: T4, FAAH; assay: Specific activity of FAAH towards substrates; assay type: biochemical; details: Table 2; [S] = 50 µM, 37°C, pH 8; estimated 6.9% purity
Outline: as §1

hCE1 [8] = biological target: T1, hCE1; assay: Limit of detection and quantification for hCE1 using partially purified enzyme; assay type: biochemical; details: [S] = 50 µM; for LOD for hCE1: S/N > 3; for LOQ for hCE1: S/N > 9
Outline: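 Partially purified recombinant hCE1, without any matrix, diluted into wells with substrate at 50 µM. Assay run in 100 mM sodium phosphate, pH 8, 0.1 mg/mL BSA, 1% DMSO, at 37°C. S/N taken as mean signal of enzyme wells over the SD of […], quadruplicates in one experiment. LOD set as the lowest level with S/N > 3; LOQ as S/N > 9.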

[9] = Background hydrolysis of substrates in phosphate buffer; assay type: physicochemical; details: phosphate buffer 100 mM, pH 8, 0.1 mg/mL BSA
Intestine S9 = assay: Substrate hydrolysis by pooled tissue S9, intestine; assay type: biochemical, human
Outline: (§2)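 Commercial pooled human tissue S9 fraction added to substrate at 50 µM final in 100 mM sodium phosphate, pH 8.0, 0.1 mg/mL BSA. Fluorescence monitored every 30 s for at least 10 min at 37°C. Specific activity given as the mean of triplicates in one experiment, or mean ± standard deviation of 3 independent experiments run in triplicate.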

Kidney S9 = assay: Substrate hydrolysis by pooled tissue S9, kidney; assay type: biochemical, human
Outline: as §2

Liver S9 = assay: Substrate hydrolysis by pooled tissue S9, liver; assay type: biochemical, human
Outline: as §2

Lung S9 = assay: Substrate hydrolysis by pooled tissue S9, lung; assay type: biochemical, human
Outline: as §2

hCE2 [10] = biological target: T5, hCE2; assay: Potency of esterase inhibitors, hCE2; assay type: biochemical
[11] = Kinetic mode (30 s intervals for 30 minutes)

SMILES: COc1ccc(C(=O)C(=O)c2ccccc2Cl)cc1OC [2-chloro-3’,4’- dimethoxybenzil, 2-chloro-3’,4’-dimethoxybenzil]
- IC50 (hCE1 [1]): 2.5 µM
- IC50 (hCE3 [2]): > 100 µM
- IC50 (AADAC): > 100 µM
- IC50 (FAAH [3]): 7.6 µM
- IC50 (PON1): 25 µM

SMILES: COc1ccc2cc(C(C#N)OC(C)=O)ccc2c1 (stereo not drawn) [CMNA, cyano(6-methoxynaphthalen-2-yl)methyl acetate]
- hCE1 Specific activity (hCE1 [4]; Table 2, [S] = 50 µM, 37°C, pH 8, estimated 25% purity): 3000 pmol/min/µg
- Hydrolysis Specific Activity (hCE1 [4]; Table 6, hCE1): 3,000 pmol/min/µg
- hCE2 Specific activity (hCE2 [5]; Table 2, [S] = 50 µM, 37°C, pH 8, estimated 4% purity): 11000 pmol/min/µg
- Hydrolysis Specific Activity (hCE2 [5]; Table 6, hCE2): 11,000 pmol/min/µg
- hCE3 Specific activity (hCE3 [6]; Table 2, [S] = 50 µM, 37°C, pH 8, estimated 3% purity): 150 pmol/min/µg
- Hydrolysis Specific Activity (hCE3 [6]; Table 6, hCE3): 150 pmol/min/µg
- FAAH Specific activity (FAAH [7]): 13 pmol/min/µg
- LOD for hCE1 (hCE1 [8]; Endpoint mode 1 hour): 0.98 ng
- LOQ for hCE1 (hCE1 [8]; Endpoint mode 1 hour): 7.8 ng
- LOD for hCE1 (hCE1 [8]; Endpoint mode 4 hours): 3.9 ng
- LOD for hCE1 (hCE1 [8]; Endpoint mode 24 hours): 0.06 ng
- LOD for hCE1 (hCE1 [8]; [11]): 2.0 ng
- LOQ for hCE1 (hCE1 [8]; [11]): 3.9 ng
- Rate of background hydrolysis [9]: 20 pmol/min
- Hydrolysis Specific Activity (Intestine S9): 74 ± 3 pmol/min/µg
- Hydrolysis Specific Activity (Kidney S9): 15 ± 5 pmol/min/µg
- Hydrolysis Specific Activity (Liver S9): 180 ± 30 pmol/min/µg
- Hydrolysis Specific Activity (Lung S9): 13 ± 1 pmol/min/µg

SMILES: NC(Cc1cc(I)c(Oc2cc(I)c(O)c(I)c2)c(I)c1)C(=O)O (stereo not drawn) [Thyroxine]
- IC50 (hCE1 [1]): 1.5 µM
- IC50 (hCE2 [10]): 16 µM
- Selectivity hCE2/hCE1 (hCE2 [10]; from IC50 values): 0.094
- IC50 (hCE3 [2]): 23 µM
- IC50 (AADAC): 0.73 µM
- IC50 (FAAH [3]): > 100 µM
- IC50 (PON1): 2.1 µM
